Bioassay records as filed in PubChem.
DAT uptake mod: changed human dopamine transporter uptake under cocaine IC80. Q01959. LLC-PK1 hDAT cells, [14C]-dopamine uptake with cocaine IC80; actives deviate in either direction. B-score at 10 µM. 110,000 compounds, 1.3% hits. AID 449768;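 active = Z score or B-score, a plate-position-corrected score, falls beyond the plate's 99.7% confidence bounds, in either direction; inactive = both scores lie inside the 99.7% bounds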
EphB4 ephrin blk: antagonists of human EphB4-ephrin-B2 interaction. EphB4 LBD / TNYL-RAW-Alexa532 peptide, fluorescence polarization. inhibition, % at 7 µM. 97,000 compounds, 0.15% hits;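 active = inhibition above the screen-wide mean inhibition plus 3 SD, cut at about 15% in these data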
HIV Rev-RRE inh: HIV Rev-RRE protein-RNA interaction inhibition; Rev peptide-RRE RNA binding, FRET; AID 704; 97,000 compounds, 0.79% hits; inhibition, % at 8 µM;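 active = inhibition above the screen-wide mean plus 3 SD, cut at about 35% in these data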
Target sequence (P05866 whole entry, looked up): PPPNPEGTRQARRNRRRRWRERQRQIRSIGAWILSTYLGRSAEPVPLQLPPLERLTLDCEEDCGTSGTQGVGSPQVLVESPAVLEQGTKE
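assay system = Cy5-tagged RRE RNA duplex with fluorescein-tagged Rev peptide | incubation = 5 + 15 min at 25 °C | also added = labelled Rev peptide | measure = % inhibition of FRET ratio versus controls | benchmarks = DMSO wells as 0% and neomycin B wells as 100% inhibition | measured by = FRET fluorescence readout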
Cav3 T inh: blocks human Cav3.2 T-type calcium channel. Cav3.2-expressing cells, Fluo-4 calcium fluorescence FDSS; stronger effect = lower value. O95180. 100,000 compounds, 4% hits. B-score at 10 µM. AID 449739;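 active = single-dose well whose peak fluorescence ratio is a statistical outlier from its plate by either plate-standardised score or position-corrected B-score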
Numbers stand for hits; [ ] = dose if it differs, or a comment. Sampled rows, rich in hits. Any-hit rate of the full collection: about 5.4%.

What do the screens show for `COc1cc(C(=O)Nc2nc(-c3cccs3)cs2)cc(OC)c1OC`?
DAT uptake mod: inactive; EphB4 ephrin blk: inactive; HIV Rev-RRE inh: inactive; Cav3 T inh: inactive

How did Cc1cc(C)c2c(-n3cccc3)c(C(=O)NNS(=O)(=O)c3ccc(Br)cc3)sc2n1 do in these assays?
DAT uptake mod: inactive; EphB4 ephrin blk: inactive; HIV Rev-RRE inh: inactive; Cav3 T inh: -4.7

What do the screens show for `CC1CCN(C(=O)C2CCN(CCCc3ccccc3)CC2)CC1`?
DAT uptake mod: inactive; Cav3 T inh: -4.45

What do the screens show for `O=C1c2ccccc2-c2cccc(NS(=O)(=O)c3ccc(C(F)(F)F)cc3)c21`?
DAT uptake mod: inactive; EphB4 ephrin blk: inactive; HIV Rev-RRE inh: 100[fluorescence artefact?]; Cav3 T inh: inactive

What do the screens show for `O=C1c2[nH]nc(-c3ccccc3O)c2C(c2cccc(Cl)c2)N1Cc1ccco1` (stereo unspecified)?
DAT uptake mod: inactive; EphB4 ephrin blk: inactive; HIV Rev-RRE inh: inactive; Cav3 T inh: -4.34

What do the screens show for `O=C(NCc1ccccc1)C(c1ccc(F)cc1)N(Cc1ccc2c(c1)OCO2)C(=O)Cn1nnc(-c2cccs2)n1` (stereo unspecified)?
DAT uptake mod: inactive; EphB4 ephrin blk: inactive; HIV Rev-RRE inh: inactive; Cav3 T inh: -5.12

How did COc1ccc(C2C(C(=O)c3ccc(C)o3)=C(O)C(=O)N2c2cc(C)on2)cc1OC (stereo unspecified) do in these assays?
DAT uptake mod: inactive; EphB4 ephrin blk: inactive; HIV Rev-RRE inh: inactive; Cav3 T inh: inactive

How did COC(=O)CCn1nnc(-c2ccc(C(C)C)cc2)n1 do in these assays?
DAT uptake mod: inactive; EphB4 ephrin blk: inactive; HIV Rev-RRE inh: inactive; Cav3 T inh: -5.4

How did CC(=O)Nc1ccc(C(=O)OCC(=O)N(Cc2ccccc2)C(C)(C)C)cc1 do in these assays?
DAT uptake mod: inactive; EphB4 ephrin blk: inactive; HIV Rev-RRE inh: inactive; Cav3 T inh: inactive

Results for Cc1cc(Cl)ccc1NC(=O)CN1CCC(C(O)(c2ccccc2)c2ccccc2)CC1 ?
DAT uptake mod: inactive; EphB4 ephrin blk: inactive; HIV Rev-RRE inh: inactive; Cav3 T inh: -4.3

Results for O=[N+]([O-])c1ccc(S(=O)(=O)NCCc2cn3ccccc3n2)cc1 ?
DAT uptake mod: inactive; Cav3 T inh: inactive

What do the screens show for `FC(F)(F)c1cc(C(F)(F)F)c2ccc(Oc3ccccc3)nc2n1`?
DAT uptake mod: inactive; EphB4 ephrin blk: inactive; HIV Rev-RRE inh: inactive; Cav3 T inh: -4.7

How did C/C(=N/NC(=O)c1cc2ccccc2cc1O)C1C(=O)c2ccccc2C1=O do in these assays?
DAT uptake mod: inactive; EphB4 ephrin blk: inactive; HIV Rev-RRE inh: inactive; Cav3 T inh: -5.91

Results for CC(=O)Cc1nsc(NC(=O)c2ccc(COc3ccccc3)o2)n1 ?
DAT uptake mod: inactive; EphB4 ephrin blk: inactive; HIV Rev-RRE inh: inactive; Cav3 T inh: inactive

How did O=C(NCc1ccc(Cl)cc1)c1ccc(-c2ccccc2C(F)(F)F)o1 do in these assays?
DAT uptake mod: inactive; Cav3 T inh: inactive

What do the screens show for `O=C(Nc1nccs1)C1CCCN1S(=O)(=O)c1ccc(Cl)cc1` (stereo unspecified)?
DAT uptake mod: inactive; EphB4 ephrin blk: inactive; HIV Rev-RRE inh: inactive; Cav3 T inh: inactive

What do the screens show for `Cc1ccc(S(=O)(=O)N2CCCC2C(=O)Nc2nc3c(s2)CCCC3)cc1` (stereo unspecified)?
DAT uptake mod: inactive; EphB4 ephrin blk: inactive; HIV Rev-RRE inh: inactive; Cav3 T inh: inactive

What do the screens show for `Cn1c(Br)nc2c1c(=O)n(CC(O)COc1ccccc1)c(=O)n2C` (stereo unspecified)?
DAT uptake mod: inactive; EphB4 ephrin blk: inactive; HIV Rev-RRE inh: inactive; Cav3 T inh: inactive

What do the screens show for `CC1CC(N(C(=O)c2ccco2)c2ccccc2)c2ccccc2N1C(=O)c1ccco1` (stereo unspecified)?
DAT uptake mod: inactive; EphB4 ephrin blk: inactive; HIV Rev-RRE inh: inactive; Cav3 T inh: -5.3

What do the screens show for `CCOC(=O)/C(N=Nc1c(Br)cc(Br)cc1Br)=C(\C)O`?
DAT uptake mod: inactive; EphB4 ephrin blk: inactive; HIV Rev-RRE inh: inactive; Cav3 T inh: inactive

What do the screens show for `O=S(=O)(NC1CCCCCC1)c1ccc(Br)s1`?
DAT uptake mod: inactive; EphB4 ephrin blk: inactive; HIV Rev-RRE inh: inactive; Cav3 T inh: -4.9

What do the screens show for `CC(C)c1nc(N2CCN(C(=O)c3ccccc3)CC2)c(C#N)c2c1COC(C)(C)C2`?
DAT uptake mod: inactive; EphB4 ephrin blk: inactive; HIV Rev-RRE inh: inactive; Cav3 T inh: -6.19

What do the screens show for `COc1ccc(NC(C)C(=O)Nc2ccc(C#N)cc2)cc1Cl` (stereo unspecified)?
DAT uptake mod: inactive; EphB4 ephrin blk: inactive; HIV Rev-RRE inh: inactive; Cav3 T inh: inactive

How did CCCn1c(N2CCN(CC(=O)Nc3ccc4c(c3)OCCO4)CC2)nc2ccccc21 do in these assays?
DAT uptake mod: inactive; EphB4 ephrin blk: inactive; HIV Rev-RRE inh: inactive; Cav3 T inh: -4.5
